This is an account of results in article PMC7184160 (EBioMedicine, 2020).

In data set [1] the test system is metastatic RCC. The note with it: range over the agents, cited from earlier work.
The test system of data set [2] is metastatic RCC. Particulars: phase II, advanced RCC after one previous antiangiogenic therapy; cited from earlier work.
The nature of data set [3]: phase 1 safety and tolerability of vorolanib plus everolimus. The class given is in vivo, human. Particulars: in the combination, 22 patients. The method, boiled down: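 Open-label, single-centre 3+3 escalation in Chinese patients with advanced ccRCC after failed standard therapy. Oral test compound at 100, 150 or 200 mg daily, given 4 h after partner drug at a fixed 5 mg daily, in 28-day cycles. AEs graded by CTCAE v4.03. Allowed changes: stepwise reduction 200→150→100 mg/day, partner drug 5 mg every other day, and interruption up to 4 weeks.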

The conditions of data set [4]: cited from earlier work.
Data set [5] in a line: plasma pharmacokinetics of vorolanib, X-297 and everolimus. The note with it: human, oral, t1/2z (half-life), range over cohorts, first single dose, vorolanib 100–200 mg in combination with everolimus 5 mg. The class given is in vivo.
The conditions of data set [6]: cited from earlier work. This is another data set of the same source.
For data set [7] the following is noted: cited from earlier work. This is another data set of the same source.
Data set [8] relates to VEGFR2 (KDR), PDGFR, Flt3 and c-Kit. Particulars: range over VEGFR2 (KDR), ref unpublished data; cited from earlier work.
For data set [9] the following is noted: cited from earlier work. This is another data set of the same source.
Setting [10] is: established second-line monotherapies, Discussion.
[11] abbreviates: second-line options for metastatic RCC.
[12] abbreviates: monotherapy 50–800 mg once daily.

Like-named read-outs stand apart in the source and are kept apart here.

As for `CO[C@H]1C[C@@H]2CC[C@@H](C)[C@@](O)(O2)C(=O)C(=O)N2CCCC[C@H]2C(=O)O[C@H]([C@H](C)C[C@@H]2CC[C@@H](OCCO)[C@H](OC)C2)CC(=O)[C@H](C)/C=C(\C)[C@@H](O)[C@@H](OC)C(=O)[C@H](C)C[C@H](C)/C=C/C=C/C=C/1C` [everolimus], the “median PFS” value with metastatic RCC [1] (setting [10]) is recorded as 4.4–8.3 months; in the data set with metastatic RCC [1] (setting [11]), 3.8–7.4 months; in the data set with metastatic RCC [2] it was 5.5 months. The “patients with dose interruption” value in data set [3] is “eight”. In [4], the “patients with grade 3 and 4 events” value was 50%.
As to `CNC(=O)c1ccccc1Sc1ccc2c(/C=C/c3ccccn3)n[nH]c2c1` [axitinib], the “median PFS” value in the data set on metastatic RCC [1] (setting [10]) is recorded as 4.4–8.3 months; in the data set with metastatic RCC [1] (setting [11]) it was 3.8–7.4 months.
`COc1cc2nccc(Oc3ccc(NC(=O)C4(C(=O)Nc5ccc(F)cc5)CC4)cc3)c2cc1OC` [cabozantinib]: the entries for the “median PFS” value with metastatic RCC [1] (setting [10]) and in the data set with metastatic RCC [1] (setting [11]) were 4.4–8.3 months and 3.8–7.4 months, respectively.
`Cc1[nH]c(/C=C2\C(=O)Nc3ccc(F)cc32)c(C)c1C(=O)N[C@H]1CCN(C(=O)N(C)C)C1` [vorolanib, Vorolanib]: in [5], the half-life is 4.74 to 12.9 h. Moreover, in [3], the “patients with dose interruption” value is given as “fourteen” and the “patients with dose reduction” value is reported as “four”. In addition, in [6] (across 100 to 250 mg dose cohort), the “patients with grade 3 or higher events” value is 7 out of 19. The “recommended dose for monotherapy” value in [6] is given as 200 mg. Besides, the MTD entry in [6] (monotherapy 50–250 mg once daily, Chinese patients) is recorded as “not achieved”. The “dose-limited toxicity (DLT)” value in data set [6] (monotherapy, China) is reported as “No dose-limited toxicity (DLT) was observed”. Besides, in data set [7] (setting [12]), the “grade 4 AEs or deaths related to vorolanib” value is “no grade 4 AEs or deaths related to vorolanib was reported” and the “treatment-related grade 3 adverse event proteinuria” value is given as 4%. Further, the “apparent saturation of absorption (dose)” value in data set [7] (monotherapy tablet once daily) is 400 to 800 mg. The MTD entry in [7] (monotherapy tablet, dose range 50–800 mg once daily, solid tumors) was “not achieved”. In addition, in data set [7] (monotherapy, dose range 20 to 400 mg daily), the “maximum tolerated dose (MTD)” value is “without achieving the most tolerated dose (MTD)”. The “recommended dose of monotherapy” value in data set [7] (once daily, patients with advanced cancer) is 400 mg. Also, the half-maximal inhibitory concentration (IC50) in [8] was 0.13 to 1.12 nM.
Regarding `COc1cc2nccc(Oc3ccc(NC(=O)NC4CC4)c(Cl)c3)c2cc1C(N)=O` [lenvatinib], the “median PFS” value with metastatic RCC [2] is listed as 7.4 months.
As to `CCN(CC)CCNC(=O)c1c(C)[nH]c(/C=C2\C(=O)Nc3ccc(F)cc32)c1C` [sunitinib], in data set [9], the “grade 3/4 AE diarrhea” value was 5%, the “grade 3/4 AE fatigue” value is on record as 7%, the “grade 3/4 AE hand-foot syndrome” value is 5% and the “grade 3/4 AE hypertension” value is given as 8%. Further, in [9], the “grade 3/4 AE increased lipase” value was 13%, the “grade 3/4 AE lymphopenia” value was 12%, the “grade 3/4 AE neutropenia” value is 11% and the “grade 3/4 AE vomiting” value is on record as 4%.
As for nivolumab, the “median PFS” value with metastatic RCC [1] (setting [10]) is on record as 4.4–8.3 months; with metastatic RCC [1] (setting [11]), 3.8–7.4 months.

A word on the half-life: it is the time needed for the level to fall by half in the phase considered. The term IC50 denotes the concentration that gives 50% inhibition.
